KCNK9 inh = inhibitors of human KCNK9 two-pore domain potassium channel | Q9NPC2 | HEK293 KCNK9, FluxOR thallium flux fluorescence; active compounds read low | B-score at 10 µM | 310,000 compounds, 1.2% hits | AID 488922;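 active = ratio B-score over 3 SD below the library mean, with starting fluorescence within 5 SD of its mean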;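 note: negative B-score means less thallium flux so channel inhibition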
KCNQ1 act = potentiates or activates the human KCNQ1 potassium channel; CHO-K1 KCNQ1, thallium flux FluxOR fluorescence; active compounds read high; B-score at 10 µM; 310,000 compounds, 0.35% hits;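 active = fluorescence ratio B-score, a plate-corrected score, at least three library SD, with initial intensity B-score within 5 SD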
Target sequence (P51787 whole entry, looked up): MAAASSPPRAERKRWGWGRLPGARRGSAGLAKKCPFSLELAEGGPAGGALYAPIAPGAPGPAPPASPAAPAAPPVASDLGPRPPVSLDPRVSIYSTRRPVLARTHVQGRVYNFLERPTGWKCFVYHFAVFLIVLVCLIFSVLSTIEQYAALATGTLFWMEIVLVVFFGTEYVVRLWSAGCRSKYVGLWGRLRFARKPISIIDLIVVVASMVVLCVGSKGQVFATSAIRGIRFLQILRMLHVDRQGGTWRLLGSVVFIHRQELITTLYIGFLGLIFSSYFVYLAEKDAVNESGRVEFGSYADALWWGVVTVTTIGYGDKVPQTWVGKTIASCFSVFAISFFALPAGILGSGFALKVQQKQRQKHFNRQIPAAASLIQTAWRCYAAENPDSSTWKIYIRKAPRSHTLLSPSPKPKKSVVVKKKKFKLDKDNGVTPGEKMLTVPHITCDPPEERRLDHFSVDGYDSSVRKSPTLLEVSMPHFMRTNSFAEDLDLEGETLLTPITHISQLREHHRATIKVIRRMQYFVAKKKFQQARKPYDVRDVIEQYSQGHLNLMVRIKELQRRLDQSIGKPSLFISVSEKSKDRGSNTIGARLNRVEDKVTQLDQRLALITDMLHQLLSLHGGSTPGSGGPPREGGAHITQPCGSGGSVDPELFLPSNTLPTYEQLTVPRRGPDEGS
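Doses: Single concentration per compound, DMSO matched to controls | Test system: KCNQ1-transfected CHO-K1 cells | Timing: 90 min dye loading and 20 min compound exposure, both at room temperature | Measured by: Kinetic FluxOR thallium fluorescence, 10-s 1-Hz baseline, 110-s post-stimulus read | Medium: Assay buffer with matched DMSO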
Kir21 block = blocks the mouse Kir2.1 inward-rectifier potassium channel; P35561; HEK293-Kir2.1, FluxOR thallium flux fluorescence; active compounds read low; B-score at 10 µM; 310,000 compounds, 0.85% hits; AID 1672;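 active = fluorescence ratio B-score at or below minus 3 SD of library scores, with starting-brightness B-score within 2 SD, cut at about -4.2 in these data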;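 note: channel flux triggered by added potassium and thallium sulfate stimulus; B-score of peak minus minimum fluorescence over baseline after thallium stimulus; more negative B-score means stronger Kir2.1 block with less thallium influx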
KCNQ1 block = human KCNQ1 channel inhibition. 310,000 compounds, 1.3% hits. CHO-K1 KCNQ1, FluxOR thallium flux fluorescence; active compounds read high. B-score at 10 µM;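 active = compounds whose thallium flux B-score, printed positive for inhibition, exceeds three library SD while starting fluorescence stays within three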;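 note: channel opened by potassium depolarization with thallium stimulus after 20 min compound exposure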
KCNK3 block = human KCNK3 channel inhibition, primary screen. O14649. CHO-KCNK3 thallium flux, FluxOR fluorescence; active compounds read low. B-score at 10 µM. 340,000 compounds, 0.84% hits. AID 602410;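 active = B-score under library mean minus 4 SD, starting fluorescence ratio at most library mean plus 5 SD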;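 note: more negative B-score means stronger inhibition of thallium flux through KCNK3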
hERG rescue = compounds protecting human hERG from proarrhythmic drug block; CHO-hERG, FluxOR thallium flux, dofetilide IC70 present; activation (rescue from dofetilide block), less the hit threshold, % at 10 µM; 310,000 compounds, 0.51% hits;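 active = activation above the mean of controls blocked by dofetilide plus 5 SD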;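 note: thallium influx through hERG after potassium depolarization seen as dye fluorescence rise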
Numbers stand for hits; . = inactive; / = no result shown. A selection: hits, their analogues and other compounds. The true share with any hit is near 3.8%.

SMILES	KCNK9 inh	KCNQ1 act	Kir21 block	KCNQ1 block	KCNK3 block	hERG rescue
CC(C)C(=O)NCCc1nc(-c2ccc(Cl)cc2)no1	.	.	.	.	.	.
Cc1c(C(=O)Nc2ccccc2)cn2c(nc3ccccc32)c1C#N	.	.	.	.	.	.
O=c1ccccn1CCOc1ccccc1Cl	.	.	.	.	.	5.3
Cc1cccc(N2C(=O)CS/C2=N\NC(=O)c2ccc(Br)cc2)c1C	.	.	.	.	.	5.6
O=C(Cn1cc([N+](=O)[O-])ccc1=O)N1CCc2ccccc21	/	/	/	/	.	/
CCOC(=O)/C(C#N)=C/c1c(N2CCN(c3cccc(Cl)c3)CC2)nc2c(C)cccn2c1=O	.	.	.	6	.	.
CCN(Cc1ccccc1)Cc1nc(CCc2ccccc2)no1	.	.	.	.	.	.
CN(C)S(=O)(=O)c1ccc(N2CCCC2)c(C(=O)Nc2ccccc2)c1	.	.	.	.	.	.
Clc1ccc2c(c1)-c1nnc(Br)n1-c1ccccc1S2	.	.	-7.2	.	.	.
O=C(NC(=S)NCCc1ccccc1)c1cccc(Cl)c1	.	9	.	.	.	12
Cc1c(C(=O)NCCSCc2ccc(Cl)cc2Cl)cccc1[N+](=O)[O-]	.	.	.	.	.	10.0
Cn1c2ccccc2c(=O)c2ccc(NCCc3cccs3)cc21	/	/	/	/	-9.1	/
CC1(C)CC(N2CCN(Cc3ccccc3)CC2)=CC(=[N+]2CCCCC2)C1	.	.	.	.	.	.
Cc1cccc(NC(=S)NC2CC3C=CC2C3)c1 (centres undefined)	.	.	.	.	.	.
Cn1cc(/C=C/c2cc[n+](C)cc2)c2cc(F)ccc21	.	.	.	.	.	.
Cc1ccc(S(=O)(=O)N2CCN(C(=O)COC(=O)COc3cccc(C(F)(F)F)c3)CC2)c(C)c1	/	/	/	/	.	/
c1ccc2c(c1)OC(CCCN1CCCCC1)c1ccccc1S2 (centres undefined)	.	.	-5.8	.	.	.
COc1cc(/C=C/C(=O)N2CC(C)OC(C)C2)cc(OC)c1OC (centres undefined)	.	.	.	.	.	.
Cn1c(COc2ccccc2Br)nc2ccccc21	.	.	.	.	.	.
Cc1cc(C)c2sc(N(CCCN(C)C)C(=O)c3ccc(S(=O)(=O)N4CCCc5ccccc54)cc3)nc2c1	.	.	.	6	.	.
COc1ccccc1C(=O)Nc1ccnn1C1CCN(CCCC2CCCC2)CC1	.	.	.	.	.	.
Cc1cc(OCC(=O)N(C)Cc2ccccc2)ccc1Br	-7.3	.	.	.	.	.
CCN1C(=NCCc2cccs2)N[C@@H](c2cccs2)C(C(=O)OC)=C1C	.	.	-6	.	.	.
Cc1cc(C)cc(NS(=O)(=O)c2c(C(=O)N3CCOCC3)c(C)n(C)c2C)c1	.	.	.	.	.	.
Cc1c(C(=O)N2CCN(Cc3ccc4c(c3)OCO4)CC2)sc2ncnc(N3CCN(c4ccccc4)CC3)c12	.	.	.	7	.	.
SMILES	KCNK9 inh	KCNQ1 act	Kir21 block	KCNQ1 block	KCNK3 block	hERG rescue
O=C(NC12CC3CC(CC(C3)C1)C2)N(Cc1ccccc1)Cc1ccncc1	.	.	.	6	.	.
Cc1oc2c(cc(NS(=O)(=O)c3ccc4c5c(cccc35)C(=O)N4)c3ccccc32)c1C(=O)OC(C)C	-7.6	.	.	.	.	.
COC(=O)c1ccc(NC(=O)c2cccc(OC)c2)cc1	.	.	.	.	.	.
CCN1CCN(Cc2c(C)[nH]c3ccc(C(=O)OC)cc3c2=O)CC1	.	.	.	.	.	5.6
COc1cc(/C=C2\C(=O)N(C)C(=S)N2C)ccc1O	.	15	.	.	.	.
O=C(COC(=O)[C@@H]1CC(O)CN1S(=O)(=O)c1ccc(Cl)cc1)NC(=O)NCc1ccccc1 (some centres undefined)	.	.	.	.	.	.
CC(=O)NC(CC(=O)OC(C)C(=O)Nc1ncc(Cl)cc1Cl)c1ccccc1 (centres undefined)	.	.	.	.	.	.
O=C(Nc1cccc(S(=O)(=O)NCc2ccco2)c1)c1cc(-c2ccc(F)cc2)nc2ccccc12	.	.	.	7	.	.
CN1CCN(C2CCCCC2NS(=O)(=O)c2ccccc2)CC1 (centres undefined)	.	.	.	.	.	.
CC(C)C1COC(c2cccc3ccccc23)=N1 (centres undefined)	.	.	.	.	.	.
O=C(Nc1ccccc1)N1CCN(c2cccc(C(F)(F)F)c2)CC1	-7.4	.	.	.	.	.
CN(CC(=O)NCc1ccccc1)Cc1cccc(F)c1	.	.	.	.	.	.
COc1cccc(C(=O)NNC(=O)C(=O)Nc2cccc(Cl)c2C)c1	.	36	.	.	.	23
COc1ccc(CN(C(=O)c2ccco2)c2ccccc2)cc1	.	.	-4.2	.	.	.
Cc1cc(C)c(OCCCCNCc2ccccc2)c(Cl)c1	.	.	-12	.	.	.
O=C(Nc1cccc(C(F)(F)F)c1)Nc1ccon1	.	.	.	.	.	.
CCOc1ccccc1NC(=O)C(OC(=O)c1ccccc1O)c1ccccc1 (centres undefined)	.	.	.	.	.	.
CC(C)Cc1nnc(NC(=O)C2=COCCO2)s1	/	/	/	/	.	/
CCN(c1ccccc1)S(=O)(=O)c1ccc(Cl)c(C(=O)NC2CCN(Cc3ccccc3)CC2)c1	/	/	/	/	.	/
O=C(N/N=C/c1ccco1)c1cccc(N2Cc3ccccc3C2)c1	.	.	.	.	.	.
Cc1c(C)n(C)c2ccc(C(=O)NCCCN3CCN(c4ccc(F)cc4)CC3)cc12	.	.	-4.25	.	.	.
Clc1ccc(OCCCNCc2ccccc2)c2ccccc12	.	.	-13	.	.	.
COc1cc2ncc(S(=O)(=O)c3ccccc3)c(N3CCC4(CC3)OCCO4)c2cc1OC	.	.	.	.	.	.
Cc1ccc(C2CC(=O)NC(SCc3ccccc3)=C2C#N)cc1 (centres undefined)	.	.	-4.35	.	.	.
CCCCn1nc(NC(=O)COC)c2cc3ccc(C)cc3nc21	.	.	.	.	.	9.0
Cn1c(CNC(=O)c2ccccc2F)nnc1SCc1ccc(Cl)cc1	.	.	.	.	.	8.0
CCN1CC=C2C(C#N)=C(N)C(C#N)(C#N)[C@H](c3cccc(OC)c3OC)[C@H]2C1	.	.	.	.	.	.
O=[N+]([O-])c1ccc2c(c1)C=C1CCCCC1(N1CCCCC1)O2 (centres undefined)	-7.4	.	.	.	.	.

Screening data (PubChem BioAssay)
